The text below walks through data of ChEMBL document CHEMBL5321236, “Fluoro-labelled sp2-iminoglycolipids with immunomodulatory properties” (Eur J Med Chem, 2023).

The source made the active and inactive calls. No cut-off for these calls is given here.

One assay relates to HBL-100. In words: Growth inhibition of human HBL-100 cells measured after 48 hrs by SRB colorimetric assay. It is filed as functional. In short, it runs like this:
(§1)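 NCI-based protocol with sulforhodamine B read-out. Seeded 2500 (A549, HBL-100, HeLa, SW1573), 5000 (T-47D, WiDr, SW1573/P-gp) or 7000 (BJ-hTERT) cells/well. Exposed 48 h to serial decimal dilutions, 0.001–100 μM, from 40 mM DMSO stock. GI50 by NCI formulas; mean of three or more experiments ± SD.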

The next assay has as its system WiDr. As to the kind of experiment: Growth inhibition of human WiDr cells measured after 48 hrs by SRB colorimetric assay. It is filed as functional. In short, it runs like this: as §1
The subject of assay [1] is HeLa. In words: Induction of morphological changes in human HeLa cells assessed as formation of apoptotic bodies at 20 uM measured after 5 hrs by microscopy based analysis. It is filed as functional, cell-based. In short, it runs like this:
(§2)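 HeLa and SW1573 seeded at 100,000 cells/dish. After 24 h, medium switched to phenol-red-free RPMI 1640 and 20 μM added. Label-free holotomographic 3D live imaging of a 236 × 236 μm field, 10–20 cells initially, every 3 min for 15 h. Average dry mass density measured per cell at each cycle; morphology scored against untreated cells.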

The subject of assay [2] is BV-2. As to the kind of experiment: Antiinflammatory activity in mouse BV-2 cells assessed as reduction of LPS induced nitrites at 10 uM preincubated for 3 hrs followed by LPS stimulation and measured after 24 hrs by Griess method. It counts as functional, cell-based. Conditions: time 27.0 hrs. In short, it runs like this: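 Bv.2 microglia at 70% confluence, pre-treated 3 h at 10 μM in serum-free medium, then LPS 200 ng/mL for 24 h. Nitrite in the medium measured by Griess (1% sulphanilamide, 0.1% NEDA in acid), absorbance 548 nm, expressed as fold change over basal. n ≥ 4 independent experiments in triplicate, mean ± SEM.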

The test system of the next assay is hTERT-BJ. As to the kind of experiment: Growth inhibition of human hTERT-BJ cells measured after 48 hrs by SRB colorimetric assay. It counts as functional. In short, it runs like this:
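NCI-based protocol with sulforhodamine B read-out. Cells grown in RPMI 1640 with 5% FBS and 1 mM glutamine at 37 °C, 5% CO₂. Seeded 2500 (A549, HBL-100, HeLa, SW1573), 5000 (T-47D, WiDr, SW1573/P-gp) or 7000 (BJ-hTERT) cells/well. Exposed 48 h to serial decimal dilutions, 0.001–100 μM, from 40 mM DMSO stock. GI50 by NCI formulas; mean of three or more experiments ± SD.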

Assay [3] relates to HeLa. As to the kind of experiment: Induction of morphological changes in human HeLa cells assessed as decrease in cell volume at 20 uM measured after 5 hrs by microscopy based analysis. It is filed as functional. In short, it runs like this: as §2
Assay [4] has as its system HeLa. In words: Induction of morphological changes in human HeLa cells assessed as membrane rupture at 20 uM measured after 12 hrs by imaging based analysis. It is filed as functional, cell-based. In short, it runs like this:
as §2

Assay [5] has as its system BV-2. As to the kind of experiment: Protection against LPS induced inflammation in mouse BV-2 cells assessed as decrease in Tnf-alpha mRNA expression at 10 uM incubated for 24 hrs with LPS stimulation by qRT-PCR analysis.
Assay [6] deals with Mitogen-activated protein kinase 14 (Mus musculus) (UniProt P47811). As to the kind of experiment: Inhibition of LPS-stimulated p38 alpha phosphorylation in mouse BV-2 cells at 10 uM measured after 30 mins by Western blot analysis. It is filed as cell-based. In short, it runs like this:
(§3)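 Bv.2 cells exposed with or without LPS for 15–90 min. Protein extracts run on SDS-PAGE, blotted to PVDF, probed with anti-phospho-p38α MAPK and anti-total p38α MAPK (1:1000), ECL detection. Quantified by densitometry, mean ± SEM, n = 3.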

The test system of assay [7] is SW1573. As to the kind of experiment: Induction of morphological changes in human SW1573 cells assessed as increase in average dry mass density at 20 uM measured after 15 hrs by imaging based analysis. It counts as functional, cell-based. In short, it runs like this:
as §2

In assay [8] the test system is SW1573. In words: Inhibition of colony formation in human SW1573 cells assessed as reduction in number of colonies at GI50 concentration measured after 7 days by crystal violet staining based analysis. It is filed as functional, cell-based. Conditions: time 7.0 day. An outline of the steps: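 HeLa and SW1573 seeded at 400 cells/well, dosed next day at GI50/3 and GI50 for the given line. Exposed seven days, fixed in methanol, stained with 0.5% w/v crystal violet. Colonies counted by automatic image segmentation.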

Assay [9] deals with HeLa. As to the kind of experiment: Induction of morphological changes in human HeLa cells at 20 uM measured after 12 hrs by imaging based analysis.
A further assay has as its system A549. As to the kind of experiment: Growth inhibition of human A549 cells measured after 48 hrs by SRB colorimetric assay. It counts as functional. In short, it runs like this:
as §1

Assay [10] relates to HeLa. As to the kind of experiment: Induction of morphological changes in human HeLa cells assessed as production of filmy bubbles at 20 uM measured after 12 hrs by imaging based analysis. It counts as functional, cell-based. An outline of the steps: as §2
For assay [11], the system named is HeLa. As to the kind of experiment: Induction of apoptosis in human HeLa cells assessed as membrane blebbing at 20 uM measured upto 15 hrs by microscopy based analysis. It is filed as functional, cell-based. In short, it runs like this:
as §2

In assay [12] the test system is SW1573. As to the kind of experiment: Induction of morphological changes in human SW1573 cells assessed as cell shrinkage at 20 uM measured after 5 hrs by microscopy based analysis. It is filed as functional. In short, it runs like this:
as §2

In assay [13] the target is Mitogen-activated protein kinase 14 (Mus musculus) (UniProt P47811). As to the kind of experiment: Inhibition of LPS-stimulated p38 alpha phosphorylation in mouse BV-2 cells at 10 uM measured after 15 to 90 mins by Western blot analysis. It counts as cell-based. Conditions: time 15-90 min. In short, it runs like this:
as §3

Chain of Mitogen-activated protein kinase 14 (Mus musculus) (P47811 whole entry): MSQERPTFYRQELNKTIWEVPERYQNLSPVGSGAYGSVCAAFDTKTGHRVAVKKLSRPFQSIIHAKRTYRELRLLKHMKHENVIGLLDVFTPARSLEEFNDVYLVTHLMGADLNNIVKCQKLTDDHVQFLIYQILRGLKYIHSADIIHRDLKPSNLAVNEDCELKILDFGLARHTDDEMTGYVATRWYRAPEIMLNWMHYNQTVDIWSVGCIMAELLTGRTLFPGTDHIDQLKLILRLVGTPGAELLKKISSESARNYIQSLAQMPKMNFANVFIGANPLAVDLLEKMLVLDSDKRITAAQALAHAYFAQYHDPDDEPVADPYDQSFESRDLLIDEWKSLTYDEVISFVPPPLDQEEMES

In the case of `CCCCCCCCCCCCS(=O)(=O)[C@@H]1[C@H](F)[C@@H](O)[C@H](O)[C@H]2COC(=O)N21`, the GI50 stood at 19 µM in the assay on HBL-100, 20 µM in the assay on WiDr, 32 µM in the assay with hTERT-BJ and 4.6 µM in the assay on A549. In addition, the result in the assay with HeLa [1], with BV-2 [2], in the assay with HeLa [3], in the assay with HeLa [4], in the assay with BV-2 [5] and in the assay on SW1573 [7] was Active. In addition, the result with HeLa [9], in the assay with HeLa [10], in the assay on HeLa [11] and in the assay with SW1573 [12] was Active. Besides, the inhibition entry in assay [6] and in assay [13] was “inactive” throughout. Also, the inhibition entry in the assay on SW1573 [8] is “Active”.
